In brackets after ≈: the same amount, converted by molar mass.
Columns and labels:
Assay type in all cases: functional
Streptococcus pyogenes = assay: Antibacterial activity against Streptococcus pyogenes after 3 to 4 days by serial plate dilution method; details: for MIC: Streptococcus pyogenes
Summary of the method: (§1)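 Serial dilutions in Mueller-Hinton broth in tubes, pH adjusted to 5.0 with phosphate buffer. Inoculated with a standardized bacterial suspension and incubated 16–18 h at 37 °C. MIC is the lowest concentration with no visible growth, tested over 6.25–100 µg/mL. Zones come from an agar well diffusion assay: compounds in DMSO are added to wells in seeded agar, DMSO control, triplicate plates, 37 °C for 3–4 days, inhibition zone diameter in mm.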

Klebsiella pneumoniae = assay: Antibacterial activity against recultured Klebsiella pneumoniae after 3 to 4 days by serial plate dilution method; details: for MIC: Klebsiella pneumoniae; summary of the method: as §1
Talaromyces marneffei = assay: Antifungal activity against recultured Penicillium marneffei after 3 to 4 days by serial plate dilution method; details: for MIC: Talaromyces marneffei
Summary of the method: (§2)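 Sabouraud agar made from peptone, glucose and agar in water, pH 5.7. Fungal spores suspended in normal saline and used to lawn the plates, which were dried 1 h at 37 °C. Wells punched and compounds added in DMSO, with a DMSO solvent control. Triplicate plates held at 37 °C for 3–4 days. Read-out is inhibition zone diameter.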

Aspergillus fumigatus = assay: Antifungal activity against Aspergillus fumigatus NCIM 902 after 3 to 4 days by serial plate dilution method; details: for MIC: Aspergillus fumigatus, NCIM 902; summary of the method: as §2
Candida albicans = assay: Antifungal activity against Candida albicans after 3 to 4 days by serial plate dilution method; details: for MIC: Candida albicans; summary of the method: as §2
Pseudomonas aeruginosa = assay: Antibacterial activity against Pseudomonas aeruginosa ATCC 27853 after 3 to 4 days by serial plate dilution method; details: for MIC: Pseudomonas aeruginosa, ATCC 27853; summary of the method: as §1
Staphylococcus aureus = assay: Antibacterial activity against Staphylococcus aureus ATTC 25923 after 3 to 4 days by serial plate dilution method; details: for MIC: Staphylococcus aureus, ATTC 25923; summary of the method: as §1
Aspergillus flavus = assay: Antifungal activity against Aspergillus flavus NCIM 524 after 3 to 4 days by serial plate dilution method; details: for MIC: Aspergillus flavus, NCIM 524; summary of the method: as §2
Escherichia coli = assay: Antibacterial activity against Escherichia coli ATTC 25922 after 3 to 4 days by serial plate dilution method; details: for MIC: Escherichia coli, ATTC 25922; summary of the method: as §1
[1] = tested on: Trichophyton mentagrophytes; assay: Antifungal activity against recultured Trichophyton mentagrophytes after 3 to 4 days by serial plate dilution method; details: for MIC: Trichophyton mentagrophytes; summary of the method: as §2

Row | Structure (SMILES) | diameter of the inhibition zone (DIZ) (Streptococcus pyogenes) [mm] | MIC (Streptococcus pyogenes) [µg/mL] | diameter of the inhibition zone (DIZ) (Klebsiella pneumoniae) [mm] | MIC (Klebsiella pneumoniae) [µg/mL] | diameter of the inhibition zone (DIZ) (Talaromyces marneffei) [mm] | MIC (Talaromyces marneffei) [µg/mL] | diameter of the inhibition zone (DIZ) (Aspergillus fumigatus) [mm] | MIC (Aspergillus fumigatus) [µg/mL] | diameter of the inhibition zone (DIZ) (Candida albicans) [mm] | MIC (Candida albicans) [µg/mL] | diameter of the inhibition zone (DIZ) (Pseudomonas aeruginosa) [mm] | MIC (Pseudomonas aeruginosa) [µg/mL] | diameter of the inhibition zone (DIZ) (Staphylococcus aureus) [mm] | MIC (Staphylococcus aureus) [µg/mL] | diameter of the inhibition zone (DIZ) (Aspergillus flavus) [mm] | MIC (Aspergillus flavus) [µg/mL] | diameter of the inhibition zone (DIZ) (Escherichia coli) [mm] | MIC (Escherichia coli) [µg/mL] | diameter of the inhibition zone (DIZ) [1] [mm] | MIC [1] [µg/mL]
1 | COc1ccc2nc(C)cc(-n3cc(CN4CCN(C(C)C)CC4)nn3)c2c1 | 16 | 6.25 (≈ 16.4 µM) | 16 | 6.25 (≈ 16.4 µM) | 14 | 6.25 (≈ 16.4 µM) | 18 | 6.25 (≈ 16.4 µM) | 14 | 6.25 (≈ 16.4 µM) | 14 | 6.25 (≈ 16.4 µM) | 18 | 6.25 (≈ 16.4 µM) | 16 | 6.25 (≈ 16.4 µM) | 20 | 6.25 (≈ 16.4 µM) | 16 | 6.25 (≈ 16.4 µM)
2 | COc1ccc2nc(C)cc(-n3cc(CN4CCOCC4)nn3)c2c1 | 16 | 6.25 (≈ 18.4 µM) | 14 | 6.25 (≈ 18.4 µM) | 12 | 6.25 (≈ 18.4 µM) | 18 | 6.25 (≈ 18.4 µM) | 14 | 6.25 (≈ 18.4 µM) | 14 | 6.25 (≈ 18.4 µM) | 16 | 6.25 (≈ 18.4 µM) | 16 | 6.25 (≈ 18.4 µM) | 16 | 6.25 (≈ 18.4 µM) | 12 | 6.25 (≈ 18.4 µM)
3 | COc1ccc2nc(C)cc(-n3cc(CN4CCC(c5ccccc5)CC4)nn3)c2c1 | 11 | 12.5 (≈ 30.2 µM) | 11 | 12.5 (≈ 30.2 µM) | <10 | 50 (≈ 121 µM) | <10 | 50 (≈ 121 µM) | <10 | 50 (≈ 121 µM) | 12 | 12.5 (≈ 30.2 µM) | 10 | 12.5 (≈ 30.2 µM) | <10 | 50 (≈ 121 µM) | 10 | 12.5 (≈ 30.2 µM) | <10 | 50 (≈ 121 µM)
4 | COc1ccc2nc(C)cc(-n3cc(CN4CCN(c5ccccc5F)CC4)nn3)c2c1 | 14 | 6.25 (≈ 14.5 µM) | 10 | 6.25 (≈ 14.5 µM) | 12 | 6.25 (≈ 14.5 µM) | 12 | 6.25 (≈ 14.5 µM) | 10 | 6.25 (≈ 14.5 µM) | 10 | 6.25 (≈ 14.5 µM) | 10 | 12.5 (≈ 28.9 µM) | 10 | 6.25 (≈ 14.5 µM) | 10 | 12.5 (≈ 28.9 µM) | 10 | 6.25 (≈ 14.5 µM)
5 | COc1ccc2nc(C)cc(-n3cc(CNC4CCCC4)nn3)c2c1 | 12 | 6.25 (≈ 18.5 µM) | 14 | 6.25 (≈ 18.5 µM) | 10 | 6.25 (≈ 18.5 µM) | 14 | 6.25 (≈ 18.5 µM) | 10 | 6.25 (≈ 18.5 µM) | 12 | 6.25 (≈ 18.5 µM) | 12 | 6.25 (≈ 18.5 µM) | 10 | 6.25 (≈ 18.5 µM) | 12 | 6.25 (≈ 18.5 µM) | 10 | 6.25 (≈ 18.5 µM)
